Assay outcomes deposited in PubChem by several laboratories.
TDP2 absorb: TDP2 (human) inhibition, absorbance primary screen. O95551. recombinant TDP2, T5PNP hydrolysis, p-nitrophenol absorbance 415 nm. inhibition, % at 12.8 µM. 0.34% of 370,000 active. AID 720702;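 active = inhibition above the mean of all tested compounds plus 3 SD, set per campaign, cut at about 25% in these data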;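 note: 0% = DMSO with enzyme and 100% = buffer with substrate but no TDP2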
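System: recombinant human TDP2 / Amount: 120 nM TDP2 per well / Also added: 5 mM T5PNP chromogenic substrate / Doses: 12.8 µM single point, 1% DMSO / Incubation: 2 h at 37 °C / Detection: p-Nitrophenol epi absorbance / Evaluation: % inhibition relative to enzyme-containing and enzyme-free wells / Repeats: singlicate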
PAD4 inh: PAD4 (human) enzyme inhibition; Q9UM07; recombinant PAD4, RCA probe fluorescence polarization; inhibition, % at 6.36 µM; 0.41% of 330,000 active;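 active = percent inhibition above a cutoff equal to the mean of all tested compounds plus 3 SD, cut at about 15% in these data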;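 note: 0% = PAD4 with RCA probe and DMSO and 100% = probe without PAD4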
Apaf1 inhib: human Apaf-1 inhibition; O14727; reconstituted apoptosome caspase-3 activity, DEVD-Rh110 fluorescence; inhibition, % at 20 µM; 0.71% of 330,000 active; AID 489030; active = inhibition of at least 40% at 20 µM;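 note: plate controls were DMSO wells for no effect and DEVD-CHO caspase inhibitor wells for full effect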
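Material: biochemical Apaf-1 apoptosome reconstitution. Medium: Hepes buffer, pH 7.5. Also added: cytochrome c activation, bis-DEVD rhodamine 110 substrate. Timing: 30 min compound preincubation, 50 min activation, room temperature. Measured by: rhodamine 110 fluorescence at Ex 480/Em 540 nm.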
SIAE inh: human SIAE inhibition, primary screen; 0.69% of 370,000 active; SIAE FP-Rh probe binding, fluorescence polarization; inhibition, % at 9.66 µM; Q9HAT2; AID 1053197;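 active = inhibition above a cutoff: mean of compounds within the control limits plus 3 SD of those, cut at about 17% in these data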;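 note: 0% = plate median of compound wells and 100% = probe without SIAE protein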
GSTO1 counter: GSTO1 inhibition, counter-screen for RBBP9 inhibitors. P78417. recombinant GSTO1, activity-based probe fluorescence polarization. inhibition, % at 5.96 µM. 1.1% of 300,000 active;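 active = inhibition above the campaign mean inhibition plus 3 SD, cut at about 35% in these data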;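 note: 0% = GSTO1-1 with DMSO and 100% = wells lacking GSTO1-1 enzyme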
Target sequence (P78417 whole entry, looked up): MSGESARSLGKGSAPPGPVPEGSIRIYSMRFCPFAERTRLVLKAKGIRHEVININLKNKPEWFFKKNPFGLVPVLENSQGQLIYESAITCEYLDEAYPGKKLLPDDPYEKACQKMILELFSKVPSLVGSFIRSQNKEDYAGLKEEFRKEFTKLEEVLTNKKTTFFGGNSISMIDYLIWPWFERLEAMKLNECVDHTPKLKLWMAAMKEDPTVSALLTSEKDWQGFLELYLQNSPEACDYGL
TCR-CD3 inh: blocks the human TCR-CD3 interaction; TAMRA-labeled TCR probe fluorescence, biochemical; inhibition, % at 9.4 µM; 0.37% of 360,000 active; in the data active = inhibition above about 19%;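 note: recombinant mutant TCR 2C K166C tagged with TAMRA read by polarization; 0% = receptor in buffer alone and 100% = receptor with positive control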
The depositor's hits bear a star; · = no result given. Only some compounds are listed: those with a hit (about 2.4% of all), similar ones and a draw of the others.

SMILES | TDP2 absorb | PAD4 inh | Apaf1 inhib | SIAE inh | GSTO1 counter | TCR-CD3 inh
COC/C=C/C1=CC2=CC(=O)C(C)(OC(=O)c3cnc4ccccc4n3)C(=O)C2=CN1C1CCCCC1 (stereo not drawn) | · | 0.2 | 16.7 | · | 35.5* | ·
COC(=O)/C(=C(/F)Sc1cc(C)c(O)c(C)c1)C(F)(F)F | · | 15.8* | 9.5 | · | 7.9 | ·
COc1cccc(NC(=S)Nc2cccc3ccccc23)c1 | 18.0 | -4.6 | 93.8* | 13.7 | -3.4 | 2.3
Cc1cc(NS(=O)(=O)c2ccc(NC(=O)Cc3cccs3)cc2)no1 | · | -0.1 | 0.8 | · | -6.5 | ·
O=C1c2ccc3c4c(ccc(c24)C(=O)N1c1cccc(O)c1)CC3 | 4.0 | 4.1 | -6.3 | -5.1 | -4.4 | 6.3
CCc1cccc(NC(=S)Nc2cccc3ccccc23)c1 | -6.0 | -3.5 | 79.1* | 7.2 | -3.7 | 2.0
CC(=O)Nc1ccc(NC(=O)CC2Nc3cccc4cccc(c34)NC2=O)cc1 (stereo not drawn) | 12.7 | -2.1 | 96.3* | 6.7 | 28.1 | 3.5
CNC[C@H](CC1CCCCC1)NC[C@H](Cc1ccccc1)NCCC12CC3CC(CC(C3)C1)C2 | -0.9 | -4.5 | 73.6* | 1.8 | -5.0 | -5.7
CCCc1c(C(=O)N/N=C(\C)c2ccccc2O)nnn1-c1nonc1N | 4.8 | · | · | 3.0 | · | 5.5
COc1ccc(CNc2oc(COc3ccccc3Cl)nc2C#N)cc1 | 3.0 | -3.6 | 14.4 | -1.3 | 35.3* | 0.2
Cc1ccc2c(c1)sc[n+]2Cc1ccccc1 | 4.6 | 21.9* | -16.1 | 0.8 | 0.9 | -8.0
CC(OC(=O)c1nc(-c2ccccc2)n(-c2ccccc2)n1)C(=O)Nc1cc(Cl)cc(Cl)c1 (stereo not drawn) | 1.5 | -2.4 | 16.2 | -53.7 | 3.8 | 6.1
O=S(=O)(c1ccc(Cl)cc1)N1CCC2(CC1)OCCN2S(=O)(=O)c1cccs1 | 1.9 | · | 28.0 | 0.1 | · | 1.8
Cc1ccc(S(=O)(=O)N2CCCCC2)cc1C(=O)N(C)CCOc1ccccc1 | -4.6 | -2.3 | 29.7 | 15.5 | 4.5 | 3.0
O=S(=O)(Nc1ccc(O)c2ccccc12)c1ccc(Br)cc1 | · | 18.7* | 57.3* | · | 61.3* | ·
CCOc1ccc(NS(=O)(=O)c2ccc3c(c2)oc(=O)n3C)cc1 | 9.2 | -1.0 | 12.1 | -0.6 | 36.0* | 2.9
C#CCOCCOCCOCCNc1nc(N2CCN(C(=O)C(Cc3ccc(O)cc3)n3cc(C(N)CC(C)C)nn3)CC2)nc(N2CCN(C(=O)C(Cc3cc4ccccc4[nH]3)n3cc(C(N)C(C)CC)nn3)CC2)n1 (stereo not drawn) | · | -4.1 | 20.1 | · | -0.5 | ·
O=C(O)c1ccc2c(c1)C(=O)/C(=C/c1ccccc1)C2=O | 9.3 | 2.6 | 36.6 | -7.5 | 56.1* | 5.5
CS(=O)(=O)N(CC(=O)N1CCCC1)c1ccccc1F | -7.3 | 1.1 | -3.7 | -1.4 | 0.6 | -5.0
OCC[C@@H]1C[C@H](O)[C@@H](O)[C@@]2(CCCc3ccccc3O2)O1 | 2.3 | 2.2 | 8.3 | -0.5 | 8.6 | 13.3
CN(C)c1ccc(C=Cc2ccnc3c(O)cccc23)cc1 | 6.2 | · | · | 22.6* | · | -6.8
CC(=O)Nc1ccc(C(=O)CCl)cc1 | 2.7 | -9.0 | 4.9 | -6.0 | · | 4.2
COc1ccc(OC)c(C(=O)c2ccc([N+](=O)[O-])cc2)c1 | 2.3 | · | · | -0.6 | · | -9.7
CCN1/C(=C/C=C/c2oc3ccc4ccccc4c3[n+]2CC)Oc2ccc3ccccc3c21 | · | -73.4 | 76.3* | · | -34.5 | ·
C=CCn1c(N)c(C(=O)Nc2cccc(C)c2)c2nc3ccccc3nc21 | 1.7 | -5.8 | 47.5* | 5.0 | 17.5 | 9.6
COc1ccc(NC(=O)CN(C)C(=O)c2cc(-c3ccco3)nc3ccccc23)cc1 | 1.8 | -7.4 | 14.9 | 6.0 | 37.0* | 13.0
